Measured values gathered from unrelated publications.
Lines come from different studies, so protocols differ.
Target: Serine/threonine-protein kinase tousled-like 1 (TLK1, Homo sapiens, UniProt Q9UKI8)
One construct used (Q9UKI8 1-766): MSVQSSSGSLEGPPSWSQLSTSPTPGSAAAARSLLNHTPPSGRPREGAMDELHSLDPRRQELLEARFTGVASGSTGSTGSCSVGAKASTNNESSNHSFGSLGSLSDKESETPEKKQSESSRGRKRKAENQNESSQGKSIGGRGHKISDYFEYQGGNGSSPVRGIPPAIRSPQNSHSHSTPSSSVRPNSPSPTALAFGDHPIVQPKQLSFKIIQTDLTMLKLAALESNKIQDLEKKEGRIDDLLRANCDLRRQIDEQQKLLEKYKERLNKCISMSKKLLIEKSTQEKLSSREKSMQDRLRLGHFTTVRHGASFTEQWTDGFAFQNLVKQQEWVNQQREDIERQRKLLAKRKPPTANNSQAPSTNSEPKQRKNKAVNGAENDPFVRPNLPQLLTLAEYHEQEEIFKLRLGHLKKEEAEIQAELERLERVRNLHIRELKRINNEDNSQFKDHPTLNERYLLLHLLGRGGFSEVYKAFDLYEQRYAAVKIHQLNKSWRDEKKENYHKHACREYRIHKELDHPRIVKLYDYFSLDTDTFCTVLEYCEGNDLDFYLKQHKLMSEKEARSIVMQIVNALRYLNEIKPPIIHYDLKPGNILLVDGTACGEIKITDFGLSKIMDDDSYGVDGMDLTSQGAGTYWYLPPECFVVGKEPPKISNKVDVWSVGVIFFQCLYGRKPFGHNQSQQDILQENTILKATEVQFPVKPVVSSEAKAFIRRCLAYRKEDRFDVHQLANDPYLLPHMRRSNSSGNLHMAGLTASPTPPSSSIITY

For `CN(C)c1nccc(-c2cnc3ncccn23)n1`, the remaining binding was 81% (binding; 1 µM).
The remaining binding of `C[C@@H](c1ccc(-n2cnc3c(N)ncnc32)cc1)N1CCc2nn(C)c(Cc3ccccc3)c2C1=O` is reported as 81% (binding, competition with immobilised ligand; 0.1 µM).
`COc1ccnn2ncc(-c3ccnc(N(C)C)n3)c12` gave a remaining binding of 100% (binding; 1 µM).
For `CCN1CCN(Cc2ccc(C(=O)Nc3ccc(C)c(Oc4ccc5c(c4)CC(=O)N5)c3)cc2C(F)(F)F)CC1`, the remaining binding was 88% (binding, competition with immobilised ligand; 1 µM).
With `CCC(=O)N[C@@H]1CC[C@H](C(=O)N(C)c2ccc(-c3nc4ccccc4o3)cc2)C1` the remaining binding was 100% (cell-free assay, competition with immobilised ligand; 1 µM).
`CNC(=O)[C@@H]1CC[C@@H](n2c(-c3ccc4cnccc4c3)nc3ccc(C(=O)NCc4cccc(C(N)=O)c4)cc32)C1` gave a remaining binding of 97% (binding, competition with immobilised ligand; 1 µM).
`CCc1ccccc1C(=O)Nc1n[nH]c2c(C)c(F)c(C3C(C#N)=C(C)N(C)C(C)=C3C#N)cc12` gave a remaining binding of 100% (cell-free assay, competition with immobilised ligand; 1 µM).
For `O=C(c1ccc(Nc2ncc(Cl)c(-c3cc4ccccc4s3)n2)cc1)N1CCC(N2CCCC2)CC1`, the remaining binding was 32% (binding, competition with immobilised ligand; 1 µM).
With `C=CC(=O)N1CCC(C(=O)NCC(=O)N2CCN(c3nc(-c4cnc(N)nc4C(F)F)nc(N4CCOCC4)n3)CC2)CC1` the remaining binding was 99% (binding, competition with immobilised ligand; 1 µM).
With `O=C1NC(c2ccccn2)Sc2ccccc21` (centres unmarked) the remaining binding was 94% (cell-free assay, competition with immobilised ligand; 1 µM).
With `CN(CCCC(F)(F)F)c1nccc(-c2cnn3ncccc23)n1` the remaining binding was 100% (binding; 1 µM).
`O=C(c1ccc(Nc2nccc(-c3cc4ccccc4s3)n2)cc1)N1CCC(N2CCCC2)CC1` gave a remaining binding of 12% (binding, competition with immobilised ligand; 1 µM).
With `O=C(Nc1c[nH]nc1C(=O)NC1CCNCC1)c1cc(F)cc(F)c1` the remaining binding was 100% (binding, competition with immobilised ligand; 1 µM).
With `COc1cnc(Nc2cccc(S(N)(=O)=O)c2)nc1N1CCN(c2ccccc2)C(=O)C1` the remaining binding was 97% (binding, competition with immobilised ligand; 1 µM).
With `Cc1c[nH]c2nccc(Oc3c(F)cc(Nc4cc(Cl)nc(N)n4)cc3F)c12` the remaining binding was 100% (cell-free assay, competition with immobilised ligand; 0.1 µM).
With `O=C(c1ccc(Nc2ncc(Cl)c(-c3ccc(Cl)s3)n2)cc1)N1CCC(N2CCCC2)CC1` the remaining binding was 32% (binding, competition with immobilised ligand; 1 µM).
With `O=C(Nc1ccc(Oc2ccc(F)cc2)cc1)N1CCc2ncccc2[C@H]1c1ccc(F)cc1` the remaining binding was 100% (cell-free assay, competition with immobilised ligand; 1 µM).
For `CC1CCCN1c1nccc(-c2cnn3ncccc23)n1` (centres unmarked), the remaining binding was 97% (binding; 1 µM).
With `O=S(=O)(NC1CCC(c2cc(F)ccc2F)(S(=O)(=O)c2ccc(Cl)cc2)CC1)C(F)(F)F` (centres unmarked) the remaining binding was 100% (cell-free assay, competition with immobilised ligand; 1 µM).
With `N[C@H]1CCN(c2nccc(-c3cnn4ncccc34)n2)C1` the remaining binding was 64% (binding; 1 µM).
